Reference: the EternaBench riboswitch data

Tested on: MS2 coat protein
Experiment: apparent Kd, MS2 coat protein; higher = weaker binding; RNA-MaP array; FMN 200 µM where present
Summary of the method: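 SNAP-549-labelled MS2 coat protein, doubled from 0.7 or 1.5 nM to 3 µM, was titrated over designs transcribed by stalled E. coli RNA polymerase on Illumina sequencing-chip clusters. Titrations were run without and then with constant ligand in 100 mM Tris-HCl pH 7.5, 80 mM KCl, 4 mM MgCl2, BSA, DTT, yeast tRNA and Tween-20. The apparent Kd is the median of filtered per-cluster fits to green signal normalised to red-channel RNA signal and control-cluster median Fmax.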

[1] = designed as: OFF switch for flavin mononucleotide, no ligand
[2] = ligand present: flavin mononucleotide, designed as: OFF switch for flavin mononucleotide
[3] = designed as: ON switch for flavin mononucleotide, no ligand
[4] = ligand present: flavin mononucleotide, designed as: ON switch for flavin mononucleotide

Sequence	apparent Kd [1] [nM]	apparent Kd [2] [nM]	apparent Kd [3] [nM]	apparent Kd [4] [nM]
ACGGCUAACCCAGUUUAAAUCUCAAGAAGGGUACACUGGGCAAGGUACAUGAGGAUCACCCAUGUACAGGAUAUUGAGAUGAGA	25.6	45.4	–	–
GUCAGCUCGUGAGGAUAUACAACACUGCUUCGGCAGUGUAUUACGAUCACAUGAGGAUCACCCAUGUAGAAGGCACGAGCUGAU	15.2	307	–	–
GUGACGAAUGUAGGAUAUGCUGACCAAUGGUCAGCAGAAGGACAUGAGGAUCACCCAUGUCAUCCUUAUAAUGAAUAACGUCAC	13.5	18.6	–	–
GCCGCACAUGAGGAUCACCCAUGUAAUUACAUGGGAGGAUAUCAGUGCUCGAAAGAGCACUGAGAAGGCCUGAGGC	–	–	81.3	1070
GCCGAGUGAGGAUAUAGCCAGGUUCGAUAAGGUCGAAUCGGCUAGAAGGCACAUGAGGAUCACCCAUGUGGGUA	225	449	–	–
UAGUAUAAGGGCAUUACACAUGAGGAUCACCCAUGUACGUUAGAGGAUAUGCAUUACAGUUGAAAGUAGAAGGUUAGAGAAGGG	40.5	46.5	–	–
AAAUAGAAUGAGGAUAUCGUAUUAUAUUUAGUACGAGAAGGCAUUACAUGAGGAUCACCCAUGUUUUGUUGGGA	21.8	57.9	–	–
AUAGGCCUAGGAUAUACAUGAGGAUCACCCAUGUUAACACUUCAAUCAAGUUAAUAUUGUAGAAGGAGGAAUAA	30.4	29.4	–	–
AUAGCUCUCUAGAAGGUCCAACCAGUAUUCCAUCAGGUAAAUACGGUAGGGAGGAUAUGGGACAUGAGGAUCACCCAUGUGUAG	–	–	42.2	25.2
UGGUACAUCGGAGGAUAUCAUGUAGAUACAUGAGGAUCACCCAUGUCGAUGGAGACAUCGGAGAUUGAGAAGGCCGAUGUACCU	–	–	612	31.7
UGAUCGAGAGAUCUUAGAUUCUGGUAGGAUAUACAUAUUGUAAUAUAGACAUGAGGAUCACCCAUGUAGAAGGACUAGAGUCUA	6.6	11.5	–	–
CUAAUGAGUGCGAGCUGACACAUGAGGAUCACCCAUGUAACACAGGAUAUCUGUCAAGGCGUGAAAGAGAAGGGUGGUCGGAAA	–	–	142	263
CCAUAAAAGAUCCAAAUUUACAACAUGAGGAUCACCCAUGUGCAGGAUAUCGUGAAAGUAAAAUACGAGAAGGGCAAGAACUGC	300	362	–	–
ACAUGAGGAUCACCCAUGUGUGCAUAGGAUAUUGAGGAUUAGGGAUGUUUUUUUGGAUUUGCCCACAAGAAGGAUGAAAGUGUU	–	–	10.6	10.5
CGAUAGUGUCGUUAUCCGUAGCGAACAUGAGGAUCACCCAUGUAGGAUAUGUUACUAAACUAGUAACAGAAGGGCGUGAGUCUU	129	161	–	–
UCUCGACAUGAGGAUCACCCAUGUCAGGAUAUUGUAUUGGAGGUGUUUAACCUUAUGGCAAGAAGGGAUGUGUG	24	27.1	–	–
AUCAGCUCGUCAGGAUAUACGUCACUGCGUCAGCAGUGUUGUAAGAUCACAUGAGGAUCACCCAUGUAGAAGGGACGAGCUGAU	5.91	10.2	–	–
GUAGCAUUGAGAGGAUAUCCAUACCGGAAACGGACAUGAGGAUCACCCAUGUGGCGAAAGCCUUGGGAGAAGGCUCUAUGCUAC	–	–	4.35	3.52
AAAGAGUCAGGAUAUUCGUAUAGAGUAGCGCGACUCUAUACGAAGAAGGGACAUGAGGAUCACCCAUGUAAAAA	28.1	45.6	–	–
UGGCAAGUAGGAUAUUGGGUGUGGGACAUGAGGAUCACCCAUGUGAUCACUCAAUCUCUCCGAGAAGGGCUAAGAA	14	15.4	–	–
AGCUGGUGACAGCAAGAAUUUUAACAUGAGGAUCACCCAUGUAGAAGGCUGUACGGUUACCGUACAGAGGAUAUACAUAGAAAG	43.2	62.2	–	–

Sequence	apparent Kd [1] [nM]	apparent Kd [2] [nM]	apparent Kd [3] [nM]	apparent Kd [4] [nM]
UAUAAAUACAUUAACAUGAGGAUCACCCAUGUCAAAAGACAUGAGGAUAUGCAUCCUAAUUGGAUGCAGAAGGCAUGUAUAAUU	–	–	174	16.9
AGCUGGUGACAGCAUCCAUCAUGACAUGAGGAUCACCCAUGUAGAAGGCUGUACGGUUACCGUACAGAGGAUAUACAAUGAUGG	7.73	8.21	–	–
CUUUUGUGAGGAUAUCAGUAGUAGAACAAUAGUACUACUACUGAGAAGGCACAUGAGGAUCACCCAUGUUCUUC	33.5	118	–	–
GACUCGAAUGUAGGAUAUGCUGAGGAAUACUCAGCAGAAGGACAUGAGGAUCACCCAUGUCAAUGAGUGAAUAAUAAACGAGUC	29.2	224	–	–
UGAUCUUGAGUCAGGAUAUGCUGGUAUUUUUACCAGCAGAAGGGACAUGAGGAUCACCCAUGUUCUCACUUUUU	10.1	13.4	–	–
UGUCGGAGCAGAGGAUAUUACAUGAGGAUCACCCAUGUGGAAGAACCAAGCUGGAAACAGCAAUGUAAGAAGGCUGCUCCGACA	1010	467	–	–
UAGGAGUCAGGAUAUGCGAGAGAUGGAAGUAAGGGAUGAGAGCAGAAGGGACAUGAGGAUCACCCAUGUAAGGA	39.7	37.8	–	–
AAACAUGUCCGAGGAUAUCUGGAAACAUUUUCAAGAGAAGGCGGACAUGAGGAUCACCCAUGUCUCUCCUCAUCAAGUCCAAGU	8.47	46.2	–	–
UAAUAAUAAUAAUAAUGCUGACAUACAUGAGGAUCACCCAUGUAGGAUAUCGUCAGGAAUACUGACGAGAAGGACAUAGUCAGC	15.4	17.4	–	–
ACAUGCAAGUAGAAGGUCGGAUAUUUUGAUAACGAAGGAUAUACAGAAUCAUAUCCACAUGAUAACAUGAGGAUCACCCAUGUA	15.2	15	–	–
GUAGUGCUCAUAGGAUAUCGGGAACAACGUAGACAGGUUGUACAUGAGGAUCACCCAUGUAAAGUCGAGAAGGGUGAUCACGCC	–	–	519	194
CAGGAUAGAGGAUAUACAUAGAUACAGAUUCAUGUAAUCCUACAUGAGGAUCACCCAUGUAGAAGGCUAUCCUG	14.9	64.9	–	–
UGGUCGCGAGGAUAUACAUGAGGAUCACCCAUGUUUGAGCGCCAUCCGUUCGGCUCGUGUAGAAGGUGCACACA	21.9	19.9	–	–
AAAAGGCUAGGAUAUACAUGAGGAUCACCCAUGUGAGGGCACGGCCGGCGCGGGCCCGGUAGAAGGAGUCAAAA	18.4	17.6	–	–
AGUGUGUGGCAGGAUAUUCUGUUGGUUCGGGCAGAAGAAGGGUCUACAUGAGGAUCACCCAUGUAAGCGGUUGA	205	486	–	–
AUAUUUGUGUAGAAGGUACGUGAUUAGUCAAAGUAAGGAUAUACUGACAUGAGGAUCACCCAUGUUUAAAUAGUUAAAUGUUCU	–	–	10.9	8.01
GACAUACAUGAGGAUCACCCAUGUUCAGACGGGCAAGGAUAUGUGUGGAAACCAUACUAUACAGAAGGUGUCUGUC	–	–	26.5	17.6
GGCCCACAAGGAUAUACAUGAGGAUCACCCAUGUAAAUCUCAGGUAGUAUGUGGGUGUGUAGAAGGUGUUAGCC	15.2	14.4	–	–
UUAAAUCAUGUAGGAUAUGCAUGGCGAAGCUACGCAGAAGGACAUGAGGAUCACCCAUGUUAUAGCUACCGAAUAAGGUGGCAA	–	224	–	–
CAGUUCUGAGGAUAUCCACCCUCGUACAUGAGGAUCACCCAUGUUUCCCUCUGGGCUUUCGGAGAAGGCAGGUAUC	51.4	50.4	–	–
CAGGUAGACUGAGGAUAUACAUUAAACAGCUAGUCUAUCUAGCUGCUCACAUGAGGAUCACCCAUGUAGAAGGCAGUCUGCCUG	26.1	75	–	–
